≈ marks a conversion by molar mass, not a printed value.

The record followed here is ChEMBL document CHEMBL1795235, “Quercetin diacylglycoside analogues showing dual inhibition of DNA gyrase and topoisomerase IV as novel antibacterial agents” (J Med Chem, 2011).

Experiment [1] relates to Enterococcus. The experiment in a line: Antibacterial activity against vancomycin resistant Enterococcus NCTC 12201 after 24 hrs by microdilution method. The experiment is classed as functional. The note with it: NCTC 12201, 24 h. The method, boiled down: (§1)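 Broth microdilution in Mueller-Hinton broth with 0.85% NaCl, inoculum about 10^5 CFU per 100 μL. Compounds were diluted in water from 25.6 mg/mL stocks to final 2-fold series of 0.062–128 μg/mL. Plates were incubated 24 h at 35 °C. MIC was the lowest concentration at which all triplicate wells were clear, from three independent determinations.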
(In general: Dilution methods test growth across graded concentrations, often in twofold steps.)

The test system of experiment [2] is Staphylococcus aureus. The experiment in a line: Antibacterial activity against methicillin-resistant Staphylococcus aureus OM584 after 24 hrs by microdilution method. The experiment is classed as functional. The conditions noted are these: OM584, 24 h. The method, boiled down: as §1
The nature of experiment [3]: Inhibition of Staphylococcus aureus DNA Topoisomerase 4-mediated decatenation of kDNA after 30 mins by densitometry. The method, boiled down: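 Purchased S. aureus topoIV, one unit with 200 ng kDNA, 37 °C, 30 min. Products resolved on 1.0% agarose in TAE. IC50 of decatenation from densitometry by interpolation equation, at least three determinations.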
Experiment [4] is described as follows: Inhibition of Escherichia coli DNA topoisomerase 4 subunit ParC/DNA topoisomerase 4 subunit ParE-mediated decatenation of kDNA by densitometry. Summed up:
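Purchased E. coli topoIV kit enzyme, one unit with 200 ng kDNA, 37 °C, 30 min. Buffer: 50 mM HEPES-KOH pH 7.6, 5 mM magnesium acetate, 100 mM potassium glutamate, 10 mM DTT, 1 mM ATP, 40% glycerol. Gel on 1.0% agarose in TAE. IC50 of decatenation from densitometry by interpolation equation, at least three determinations.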

Experiment [5] concerns Staphylococcus aureus. The experiment in a line: Antibacterial activity against methicillin-resistant Staphylococcus aureus OM481 after 24 hrs by microdilution method. It is filed as functional. The note with it: OM481, 24 h. The method, boiled down:
as §1

Experiment [6] relates to Staphylococcus aureus. Briefly: Antibacterial activity against methicillin-resistant Staphylococcus aureus COL after 24 hrs by microdilution method. It is filed as functional. Summed up: as §1
Experiment [7] deals with Streptococcus pneumoniae. The experiment in a line: Antibacterial activity against Streptococcus pneumoniae R6 after 24 hrs by microdilution method. It is filed as functional. The note with it: R6, 24 h. The method, boiled down: (§2)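 Broth microdilution in Mueller-Hinton broth with 0.85% NaCl, inoculum about 10^5 CFU per 100 μL. Compounds diluted from 25.6 mg/mL stocks in water to 2-fold series, final 0.062–128 μg/mL. […] Three independent determinations.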

The test system of experiment [8] is Staphylococcus aureus. The experiment in a line: Antibacterial activity against vancomycin-intermediate Staphylococcus aureus Mu50 after 24 hrs by microdilution method. The experiment is classed as functional. The conditions noted are these: Mu50, 24 h. The method, boiled down:
as §1

Experiment [9] concerns Staphylococcus aureus. Briefly: Antibacterial activity against methicillin-susceptible Staphylococcus aureus 209P after 24 hrs by microdilution method. The experiment is classed as functional. Summed up: as §1
Experiment [10] concerns Escherichia coli. Briefly: Antibacterial activity against Escherichia coli K-12 after 24 hrs by microdilution method. It is filed as functional. The note with it: K-12, 24 h. Summed up:
as §2

The test system of experiment [11] is Staphylococcus aureus. The experiment in a line: Antibacterial activity against methicillin-resistant Staphylococcus aureus N315 after 24 hrs by microdilution method. The conditions noted are these: N315, 24 h. It is filed as functional. Summed up:
as §1

In experiment [12] the test system is Enterococcus. Briefly: Antibacterial activity against vancomycin resistant Enterococcus FN-1 after 24 hrs by microdilution method. The experiment is classed as functional. The note with it: FN-1, 24 h. Summed up:
as §1

For experiment [13], the system named is Pseudomonas aeruginosa. Briefly: Antibacterial activity against Pseudomonas aeruginosa PAO1 after 24 hrs by microdilution method. The note with it: PAO1, 24 h. The experiment is classed as functional. Summed up:
as §2

A short description of experiment [14]: Inhibition of Escherichia coli DNA gyrase assessed as inhibition of pBR322 supercoiling by densitometry. Summed up: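 One unit of E. coli gyrase with 0.5 μg relaxed pBR322 DNA, 37 °C, 30 min. Stopped with sucrose/EDTA dye, run on 1.0% agarose in TAE. IC50 from densitometry via log-interpolation equation.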

Broadly, the MIC is the least concentration at which growth counts as inhibited. Low readings indicate a more susceptible organism, high ones a less susceptible organism. As usually defined, the IC50 is the midpoint of a concentration-inhibition curve. Regarding `CCOc1ccc(C(=O)OC[C@H]2O[C@@H](Oc3c(-c4ccc(O)c(O)c4)oc4cc(O)cc(O)c4c3=O)[C@H](OC(=O)c3ccc(OCC)cc3)[C@@H](O)[C@H]2O)cc1`, the MIC was found to be 8 µg/mL (≈ 10.5 µM) in [1]; 4 µg/mL (≈ 5.26 µM) in experiment [2]; 4 µg/mL (≈ 5.26 µM) in experiment [5]; 16 µg/mL (≈ 21 µM) in [6]; 4 µg/mL (≈ 5.26 µM) in experiment [7]; 4 µg/mL (≈ 5.26 µM) in experiment [8]. The MIC in [9] is 4 µg/mL (≈ 5.26 µM); in experiment [10], over 128 µg/mL; in [11] it was 8 µg/mL (≈ 10.5 µM); in experiment [12] it was 8 µg/mL (≈ 10.5 µM); in experiment [13] it was over 128 µg/mL. In addition, the values for the IC50 in experiment [3], in experiment [4] and in [14] were 1.78 µM, 11.3 µM and 0.43 µM, respectively.

Turning to `Cc1ccc(CC(=O)OC[C@H]2O[C@@H](Oc3c(-c4ccc(O)c(O)c4)oc4cc(O)cc(O)c4c3=O)[C@H](OC(=O)Cc3ccc(C)cc3)[C@@H](O)[C@H]2O)cc1`, the MIC in experiment [1] was 4 µg/mL (≈ 5.49 µM); in [2] it was 2 µg/mL (≈ 2.74 µM); in experiment [5], 2 µg/mL (≈ 2.74 µM); in experiment [6], 16 µg/mL (≈ 22 µM); in [7], 2 µg/mL (≈ 2.74 µM); in experiment [8], 4 µg/mL (≈ 5.49 µM). Besides, the MIC in [9] was 4 µg/mL (≈ 5.49 µM); in experiment [10], over 128 µg/mL; in experiment [11], 8 µg/mL (≈ 11 µM); in experiment [12], 8 µg/mL (≈ 11 µM); in [13] it was over 128 µg/mL. Also, the IC50 came to 2.69 µM in experiment [3], 10.5 µM in experiment [4] and 2.21 µM in experiment [14].

As to `O=C(CCCCc1ccc(F)cc1)OC[C@H]1O[C@@H](Oc2c(-c3ccc(O)c(O)c3)oc3cc(O)cc(O)c3c2=O)[C@H](OC(=O)CCCCc2ccc(F)cc2)[C@@H](O)[C@H]1O`, the MIC was 16 µg/mL (≈ 19.5 µM) in experiment [1]; 4 µg/mL (≈ 4.87 µM) in experiment [2]; 4 µg/mL (≈ 4.87 µM) in [5]; 16 µg/mL (≈ 19.5 µM) in [6]; 8 µg/mL (≈ 9.75 µM) in experiment [7]; 16 µg/mL (≈ 19.5 µM) in experiment [8]. Besides, the MIC in [9] is 4 µg/mL (≈ 4.87 µM); in experiment [10] it was over 128 µg/mL; in experiment [11], 2 µg/mL (≈ 2.44 µM); in experiment [12] it was 16 µg/mL (≈ 19.5 µM); in experiment [13], over 128 µg/mL. The IC50 was 4.05 µM in experiment [3], over 12 µM in experiment [4] and 5.02 µM in experiment [14].

In the case of `O=C(CCCc1ccc(F)cc1)OC[C@H]1O[C@@H](Oc2c(-c3ccc(O)c(O)c3)oc3cc(O)cc(O)c3c2=O)[C@H](OC(=O)CCCc2ccc(F)cc2)[C@@H](O)[C@H]1O`, the MIC stood at 8 µg/mL (≈ 10.1 µM) in experiment [1]; 2 µg/mL (≈ 2.52 µM) in [2]; 2 µg/mL (≈ 2.52 µM) in experiment [5]; 16 µg/mL (≈ 20.2 µM) in experiment [6]; 4 µg/mL (≈ 5.05 µM) in experiment [7]; 4 µg/mL (≈ 5.05 µM) in experiment [8]. Also, the minimum inhibitory concentration (MIC) in experiment [9] was 4 µg/mL (≈ 5.05 µM); in experiment [10] it was over 128 µg/mL; in experiment [11], 4 µg/mL (≈ 5.05 µM); in experiment [12] it was 8 µg/mL (≈ 10.1 µM); in experiment [13] it was over 128 µg/mL. Moreover, the figures for the concentration for half-maximal inhibition (IC50) in experiment [3], in experiment [4] and in experiment [14] were 2.94 µM, 10.7 µM and 2.98 µM, respectively.

As for `O=C(OC[C@H]1O[C@@H](Oc2c(-c3ccc(O)c(O)c3)oc3cc(O)cc(O)c3c2=O)[C@H](OC(=O)c2ccc(F)cc2)[C@@H](O)[C@H]1O)c1ccc(F)cc1`, the MIC is 4 µg/mL (≈ 5.65 µM) in experiment [1]; 2 µg/mL (≈ 2.82 µM) in experiment [2]; 2 µg/mL (≈ 2.82 µM) in experiment [5]; 8 µg/mL (≈ 11.3 µM) in [6]; 4 µg/mL (≈ 5.65 µM) in [7]; 2 µg/mL (≈ 2.82 µM) in [8]. In addition, the MIC in experiment [9] is 4 µg/mL (≈ 5.65 µM); in [10], over 128 µg/mL; in experiment [11] it was 8 µg/mL (≈ 11.3 µM); in [12] it was 4 µg/mL (≈ 5.65 µM); in [13] it was over 128 µg/mL. The results for the IC50 in experiment [3], in experiment [4] and in experiment [14] were 0.52 µM, 11 µM and 0.38 µM, respectively.
